Experimental data taken from ChEMBL document CHEMBL2311405, “Synthesis and biological evaluation of indenoisoquinolines that inhibit both tyrosyl-DNA phosphodiesterase I (Tdp1) and topoisomerase I (Top1)” (J Med Chem, 2013).
Active and inactive are the calls of the source. The calls are words filed in the database; no cut-off is given here.

Key:
[1] = target: T1, DNA topoisomerase 1 (Homo sapiens) (UniProt P11387); experiment: Inhibition of recombinant Top1 (unknown origin) using 3'-[32P]-end-labeled 117 bp oligonucleotide as substrate after 20 mins by SDS-PAGE analysis relative to 1 uM camptothecin
T1 sequence (whole entry): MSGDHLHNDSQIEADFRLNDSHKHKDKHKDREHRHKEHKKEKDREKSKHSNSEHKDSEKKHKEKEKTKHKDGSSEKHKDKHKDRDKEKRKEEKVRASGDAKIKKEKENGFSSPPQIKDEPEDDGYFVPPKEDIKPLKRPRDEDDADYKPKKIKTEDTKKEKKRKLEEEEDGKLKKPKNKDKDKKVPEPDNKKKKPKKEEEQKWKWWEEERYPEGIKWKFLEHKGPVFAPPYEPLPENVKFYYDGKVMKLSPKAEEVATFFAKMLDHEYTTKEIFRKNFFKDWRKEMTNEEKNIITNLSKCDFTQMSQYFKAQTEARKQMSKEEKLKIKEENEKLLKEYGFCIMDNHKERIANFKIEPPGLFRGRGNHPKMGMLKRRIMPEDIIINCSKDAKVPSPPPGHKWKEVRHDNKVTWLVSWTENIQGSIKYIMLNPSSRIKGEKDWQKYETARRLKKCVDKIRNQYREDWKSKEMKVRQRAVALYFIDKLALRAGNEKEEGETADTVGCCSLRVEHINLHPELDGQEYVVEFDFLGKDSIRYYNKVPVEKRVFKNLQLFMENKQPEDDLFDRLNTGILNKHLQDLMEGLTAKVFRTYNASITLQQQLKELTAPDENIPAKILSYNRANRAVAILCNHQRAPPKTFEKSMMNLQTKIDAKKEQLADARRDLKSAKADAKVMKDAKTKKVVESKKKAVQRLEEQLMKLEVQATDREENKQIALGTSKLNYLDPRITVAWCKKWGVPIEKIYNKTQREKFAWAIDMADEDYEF

[2] = tested on: SF-539; experiment: Growth inhibition of human SF539 cells; type: functional
Procedure, shortened: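 Human cancer cell line panel, compounds tested at concentrations up to 10 μM. GI50 per cell line is the mean of two determinations where a standard error is given, otherwise from one determination.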

[3] = tested on: SN12C; experiment: Growth inhibition of human SN12C cells; type: functional
[4] = tested on: UACC-62; experiment: Growth inhibition of human UACC62 cells; type: functional
[5] = tested on: HCT-116; experiment: Growth inhibition of human HCT116 cells; type: functional
[6] = tested on: HOP-62; experiment: Growth inhibition of human HOP62 cells; type: functional

Compound	inhibition [1]	GI50 [2] [nM]	GI50 [3] [nM]	GI50 [4] [nM]	GI50 [5] [nM]	GI50 [6] [nM]
COc1cccc2c1-c1c(c3ccc([N+](=O)[O-])cc3c(=O)n1CCCN)C2=O	Active	–	–	–	–	–
COc1ccc2c(c1)C(=O)c1c-2n(CCCN)c(=O)c2cc([N+](=O)[O-])ccc12	Active	< 10	< 10	< 10	< 10	< 10
